# CYP2C9 act: CYP2C9 (human) activation | recombinant CYP2C9, luciferin-H conversion, luminescence; hits give high values; factor 1 = untreated enzyme, 0 = blocked | 96,000 compounds, 1.4% hits | P11712 | activation factor at 5 µM;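 active means activation factor of 2 or more for CYP2C9 at a 5 µM dose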;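 further: 0 = sulfaphenazole-blocked wells and 1 = vehicle-only wells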
# CYP2C9 inh: blocks human cytochrome P450 2C9; P11712; CYP2C9 Supersomes, luciferin-H conversion, luminescence; inhibition, % at 5 µM; 96,000 compounds, 20% hits;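 active means blocking of liver enzyme CYP2C9 beyond about 50% at 5 µM, limit read from the data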
# CYP2C19 inhib: blocks human cytochrome P450 2C19. P33261. CYP2C19 Supersomes, luciferin-H EGE luminescence, 30 min. inhibition, % at 5 µM. 96,000 compounds, 21% hits. AID 778;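 active means CYP2C19 inhibition above a set limit at 5 µM in the primary screen, cut at about 50% in these data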;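 further: plate controls were negative control wells for no effect and 2.5 mM tranylcypromine positive control for full effect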
# Target sequence (P33261 whole entry, looked up): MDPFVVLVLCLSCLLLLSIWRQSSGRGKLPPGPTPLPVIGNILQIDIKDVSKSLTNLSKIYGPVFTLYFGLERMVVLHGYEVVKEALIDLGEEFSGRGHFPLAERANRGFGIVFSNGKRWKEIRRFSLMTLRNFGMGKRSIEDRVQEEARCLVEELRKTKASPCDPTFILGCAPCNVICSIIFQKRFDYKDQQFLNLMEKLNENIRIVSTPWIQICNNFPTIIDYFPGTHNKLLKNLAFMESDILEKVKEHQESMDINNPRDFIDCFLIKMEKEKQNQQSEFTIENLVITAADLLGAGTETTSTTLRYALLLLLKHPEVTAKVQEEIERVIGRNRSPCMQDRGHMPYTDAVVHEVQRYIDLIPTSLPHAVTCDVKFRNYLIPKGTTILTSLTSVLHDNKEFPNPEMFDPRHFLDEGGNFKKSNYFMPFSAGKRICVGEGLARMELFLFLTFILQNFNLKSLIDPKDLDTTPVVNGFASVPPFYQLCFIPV
# Rev-RRE block: disrupts HIV-1 Rev binding to RRE RNA; P05866; Rev peptide-RRE RNA binding, FRET; inhibition, % at 8 µM; 97,000 compounds, 0.79% hits; AID 704;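 active means inhibition above the screen-wide mean plus 3 SD, cut at about 35% in these data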;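 further: 0% = median DMSO wells and 100% = median Neomycin B control wells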
# Target sequence (P05866 whole entry, looked up): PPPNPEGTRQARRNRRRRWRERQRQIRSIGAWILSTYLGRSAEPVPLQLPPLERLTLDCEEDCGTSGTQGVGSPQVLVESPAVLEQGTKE
#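 Probe or stimulus: fluorescein-Rev peptide as binding partner; assay system: Cy5-tagged RRE RNA duplex with fluorescein-tagged Rev peptide; timing: 5 min compound–RNA preincubation, then 15 min with peptide, 25 °C; medium: HEPES pH 7.5 buffer with KCl, MgCl2, NaCl and EDTA; signal: fluorescein-to-Cy5 FRET, 480 nm excitation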
# Cav3 T inh: blocks human Cav3.2 T-type calcium channel | O95180 | Cav3.2-expressing cells, Fluo-4 calcium fluorescence FDSS; hits give low values | B-score at 10 µM | 100,000 compounds, 4% hits | AID 449739;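 active means single-dose well whose peak fluorescence ratio is a statistical outlier from its plate by either plate-standardised score or position-corrected B-score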
# CYP2C19 act: increases human CYP2C19 enzyme activity. P33261. recombinant CYP2C19, luciferin-H EGE luminescence; hits give high values; 0 = fully inhibited enzyme, 1 = untreated enzyme. activation factor at 5 µM. 96,000 tested, under 10 active. AID 1025;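 active means activation factor of at least 2 at 5 µM in the primary screen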;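 further: 0 = wells with 2.5 mM tranylcypromine and 1 = vehicle-only wells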
# * = called active by the depositor; / = not tested or not shown. Rows were chosen to be rich in hits. Some 27% of all compounds tested hit in one or more screens of this group.
SMILES,CYP2C9 act,CYP2C9 inh,CYP2C19 inhib,Rev-RRE block,Cav3 T inh,CYP2C19 act
CC(C)c1ccc(SCc2noc(C(=O)NCC3CCCO3)c2C(=O)O)cc1 (stereo unspecified),0.4,61*,21,3,0.035,0.8
Cc1ccc(C(=O)COC(=O)CCC(=O)NC2CCCCC2)cc1C,0.8,19,13,8,-3.5,0.9
COc1ccc(CCn2c(=N)c(C(=O)N3CCN(C)CC3)cc3c(=O)n4ccccc4nc32)cc1,0.6,39,72*,7,-0.83,0.3
COc1ccc(-n2cnnc2SCC(=O)NC2CCS(=O)(=O)C2)cc1 (stereo unspecified),1.2,-23,-18,9,0.55,1.2
COc1ccc(-c2nc(C#N)c(NCCCn3ccnc3)o2)cc1OC,0.1,86*,81*,7,0.092,0.2
COc1ccc(-c2cc3ccccc3n2CC(O)CN2CCC(C)CC2)cc1 (stereo unspecified),/,/,/,/,-0.95,/
CCCn1c(CN2CCN(C)CC2)nc2ccccc21,1,1,27,3,0.26,0.7
Clc1ccc(C2CC(c3ccco3)n3ncnc3N2)cc1Cl (stereo unspecified),/,/,/,15,-2,/
CCN1C=C(C(=O)OC)C(c2cccc(C)c2)C(C(=O)OC)=C1,0.3,74*,70*,-2,-0.8,0.3
COc1ccc(-c2noc(CSc3nnc(-c4ccncc4)n3-c3ccc(F)cc3)n2)cc1OC,0.8,23,59*,8,-1.2,0.4
CC(C)n1nc(C(=O)OCC(=O)c2c[nH]c3ccccc23)c2ccccc2c1=O,0.8,22,18,18,0.6,0.8
Cc1nc(NCCc2ccccc2)c2oc3ccccc3c2n1,0.5,48,31,15,-1.9,0.7
CCCCCCN(C(=O)CCCCCN1C(=O)NC(c2ccc(-c3ccccc3)cc2)C(C(=O)OCc2ccccc2)=C1C)C(C(=O)NCCCC)c1ccc(O)c(C(=O)OC)c1 (stereo unspecified),/,/,/,/,-0.87,/
CS(=O)(=O)N1CCN(C(=O)c2csc3ccccc23)CC1,1.2,-16,6,5,-4.2,0.9
Cc1ccc(CN(C)C(=O)C2CCCN2C(=O)c2cccs2)o1 (stereo unspecified),0.9,14,57*,1,0.35,0.4
COc1ccccc1COC(=O)Nc1c(C)nn(C)c1Cl,1.3,-29,34,0,-0.67,0.7
Cc1cccc(N2CCN(C(=O)c3cn(C)c(=O)c4c3c3ccccc3n4C)CC2)c1C,0.3,70*,8,-4,/,0.9
Cc1cc(C)n(C(=O)CNC(=O)COc2ccccc2)n1,2*,-100,13,2,-0.068,0.9
COc1ccccc1C(CCN(Cc1cccs1)C(C)=O)c1ccco1 (stereo unspecified),0.1,90*,92*,8,-5*,0.1
O=C(O)C1CC(=O)N(c2ccc3c(c2)OCCO3)C1 (stereo unspecified),1.1,-12,-20,7,0.031,1.2
Cc1cc(C(=O)CSc2nnc(-c3ccccc3F)o2)c(C)n1Cc1cccs1,0.2,78*,96*,2,-4.9*,0
COc1ccc(-c2noc(CSc3nc4ccccc4c(=O)n3-c3ccccc3)n2)cc1,0.7,32,9,8,-2.4,0.9
COc1ccc(OC)c(C2=Nn3c(nnc3-c3ccco3)SC2)c1,0.3,69*,85*,-1,-0.29,0.1
CCn1c(COc2cccc(C)c2C)nnc1SCC(=O)N1CCN(c2ccc(OC)cc2)CC1,1,-4,6,-3,0.11,0.9
O=C(CN1CCN(Cc2ccccc2)CC1)c1c[nH]c2ccccc12,0.7,27,13,12,1.3,0.9
SMILES,CYP2C9 act,CYP2C9 inh,CYP2C19 inhib,Rev-RRE block,Cav3 T inh,CYP2C19 act
NC(=O)CCn1nc(-c2ccc(Cl)cc2)c2ccccc2c1=O,0.7,32,57*,4,0.43,0.4
COc1ccc(OC)c(NS(=O)(=O)c2ccc3c(c2)n(C)c(=O)n3C)c1,0.5,45,78*,6,-0.29,0.2
CC1CCCCC1NC(=O)Cn1nnc(-c2ccc(Cl)cc2)n1 (stereo unspecified),1.1,-8,71*,-1,-0.37,0.3
COc1cc(CNCc2ccccn2)ccc1OCc1cccc(Cl)c1,0.9,7,83*,2,-0.56,0.2
CCOC(=O)C1CCC2(CC1)C(C#N)=C(N)Oc1n[nH]c(C)c12 (stereo unspecified),/,/,/,-2,0.55,/
CCc1nc(SCC(=O)NCCc2ccccc2)c2oc3ccccc3c2n1,0.3,68*,57*,6,-2,0.4
COc1ccc2oc(=O)c(C(=O)N3CCN(c4ccccc4)CC3)cc2c1,0.7,32,30,7,1.2,0.7
CN1CCN(C(=O)N2c3ccccc3C=Cc3ccccc32)CC1,1,1,7,/,0.71,0.9
O=C(c1cccc(F)c1)N1CCN(c2cccc(C(F)(F)F)c2)CC1,0.2,81*,88*,4,-2,0.1
CC1(OC(=O)c2ccco2)C(=O)C=C2C=C(c3ccsc3)OC=C2C1=O (stereo unspecified),/,/,/,/,-0.77,/
Cc1ccc(S(=O)(=O)NCc2ccco2)cc1C,2.7*,-172,80*,/,-0.016,0.2
Cc1ccc(C(=O)COC(=O)C2CC(=O)N(c3nc(-c4ccccc4)cs3)C2)cc1 (stereo unspecified),0.2,79*,71*,8,-1.3,0.3
CCCNS(=O)(=O)c1ccc(CCC(=O)N2CCCCC2)cc1,0.7,28,40,2,-0.2,0.6
O=C(OCn1nnc2ccccc2c1=O)C1CCN(S(=O)(=O)c2cccs2)CC1,/,/,/,/,1.6,/
Cn1nc(C(F)(F)F)c(C(=O)Nc2ccc(F)cc2F)c1Sc1ccc(Cl)cc1,0.8,24,61*,18,-0.41,0.4
COC(=O)c1c(NC(=O)CSc2nnnn2-c2ccccc2)sc2c1CCCC2,0.3,72*,32,12,-0.89,0.7
CC1(C)Cn2c(nnc2-c2cccc(O)c2)S1,0.9,10,17,6,-0.75,0.8
O=C(C1CCCN(c2ncccn2)C1)N1CCc2ccccc21 (stereo unspecified),0.3,72*,84*,-2,-0.021,0.2
CC(C)CCNC(=O)CN(C(=O)CCC(=O)Nc1ccccn1)c1ccc2c(c1)OCO2,0.4,58*,46,-2,-2.8,0.5
C=CCONC(=O)c1cc(OCC(F)(F)F)ccc1OCC(F)(F)F,0.1,87*,29,2,-0.05,0.7
CCOC(=O)C1(S(=O)(=O)c2ccc(Cl)cc2)CCN(Cc2ccc(Cl)cc2)CC1,0.3,69*,57*,5,-1.2,0.4
Cc1ccc(N=Nc2c(N)[nH]n3c(=O)c4c(nc23)CCCC4)cc1,1.1,-13,-12,10,/,1.1
Cc1cccc2cc(CN(CC3CCCO3)C(=O)NC3CCCCC3)c(=O)[nH]c12 (stereo unspecified),0.8,17,8,7,-0.2,0.9
COc1ccc(OC)c(NC(=O)CSc2nnc(Cc3cccn3C)n2CCc2ccccc2)c1,0.6,37,36,6,-3.6,0.6
COc1ccc(NS(=O)(=O)c2ccc(NS(C)(=O)=O)cc2)cc1,0.8,16,17,4,-0.37,0.8

# Compound activity deposited in PubChem by several laboratories.
